In ChEMBL document CHEMBL4765334, “Chemical profiling of HIV-1 capsid-targeting antiviral PF74” (Eur J Med Chem, 2020):
pEC50: −log10 of the molar value.

Experiments:
[1] = test system: Human immunodeficiency virus 1; test: Antiviral activity against HIV1 NL4-3 infected in human TZM-GFP cells assessed as number of GFP positive cells incubated for 48 hrs by imaging reader; assay type: functional, organism-based; details: Human immunodeficiency virus 1, NL4-3, TZM
Procedure, shortened: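 TZM-GFP cells seeded 1 × 10^4/well and given increasing compound concentrations 24 h later; infected with HIV-1 NL4-3 (MOI = 1) after a further 24 h. Read-out after 48 h: GFP-positive cell counts (LTR-driven) versus DMSO controls. EC50 fitted as log(inhibitor) vs normalized response, variable slope, per experiment and averaged; mean ± SD, duplicates, at least two independent experiments.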

TZM = test: Cytotoxicity against human TZM-GFP cells incubated for 72 hrs by XTT assay; assay type: cell-based; details: tzm, 72 h
Procedure, shortened: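 TZM-GFP cells seeded at 1 × 10^4 per well and exposed continuously to increasing compound concentrations for 72 h. Viable cell number read by XTT proliferation kit. CC50 fitted as log(inhibitor) vs normalized response, variable slope, per independent assay and averaged. Run in duplicate, at least two independent experiments, reported as mean ± standard deviation.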

[2] = test system: Human immunodeficiency virus 1; test: Binding affinity to covalently-crosslinked hexameric HIV1 capsid protein A14C/E45C/W184A/M185A mutant expressed in Escherichia coli BL21(DE3)RIL assessed as change in melting temperature at 20 uM incubated for 30 mins by thermal shift dye based fluorescence analysis
Procedure, shortened: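 Thermal shift: 15 μM CA121 in 50 mM sodium phosphate pH 8.0 with Sypro Orange and compound at 20 μM final or DMSO control. Heated 25 to 95 °C at 0.2 °C/10 s; fluorescence Ex 475–500, Em 520–590 nm. ΔTm = Tm(compound) − T0(DMSO) for CA hexamer melting.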

SMILES	pEC50 [1]	CC50 (TZM)	ΔTm [2]
CCN(C(=O)[C@H](Cc1ccccc1)NC(=O)Cc1cn(C(C)C)c2ccccc12)c1ccccc1	6.06	15 µM	5.7 °C
Cc1c(CC(=O)N[C@@H](Cc2ccccc2)C(=O)N(C)c2cccc(F)c2)c2ccccc2n1C(C)C	6.54	17 µM	7 °C
CCn1cc(CC(=O)N[C@@H](Cc2ccccc2)C(=O)N(C)c2cccc(F)c2)c2ccccc21	6.08	31 µM	5.9 °C
CCn1cc(CC(=O)N[C@@H](Cc2ccccc2)C(=O)N(C)c2cccc(Cl)c2)c2ccccc21	5.70	20 µM	5.8 °C
Cc1ccc(N(C)C(=O)[C@H](Cc2ccccc2)NC(=O)Cc2c(C)n(C(C)C)c3ccccc23)cc1	6.20	10 µM	8.4 °C
CC(C)n1cc(CC(=O)N[C@@H](Cc2ccccc2)C(=O)N(C)c2cccc(F)c2)c2ccccc21	6.49	12 µM	5.8 °C
Cc1[nH]c2ccccc2c1CC(=O)N[C@@H](Cc1ccccc1)C(=O)Nc1nc2ccccc2[nH]1	4.96	15 µM	-0.6 °C
Cc1cc(NC(=O)[C@H](Cc2ccccc2)NC(=O)Cc2c[nH]c3ccccc23)n[nH]1	< 4.70	> 100 µM	0 °C
CCN(C(=O)[C@H](Cc1ccccc1)NC(=O)Cc1c[nH]c2ccccc12)c1ccccc1	6.36	70 µM	6.4 °C
CCn1cc(CC(=O)N[C@@H](Cc2ccccc2)C(=O)N(C)c2ccc(Cl)cc2)c2ccccc21	6.60	16 µM	8.6 °C
CCn1cc(CC(=O)N[C@@H](Cc2ccccc2)C(=O)N(C)c2ccc(C)cc2)c2ccccc21	6.47	14 µM	8.6 °C
CN(C(=O)[C@H](Cc1ccccc1)NC(=O)Cc1c[nH]c2ccccc12)c1ccc(Cl)cc1	6.35	< 50 µM	4.6 °C
Cc1[nH]c2ccccc2c1CC(=O)N[C@@H](Cc1ccccc1)C(=O)Nc1ccc2ncsc2c1	5.00	49 µM	1.4 °C
Cc1c(CC(=O)N[C@@H](Cc2ccccc2)C(=O)N(C)c2cccc(Cl)c2)c2ccccc2n1C(C)C	6.44	14 µM	5.5 °C
O=C(Cc1c[nH]c2ccccc12)N[C@@H](Cc1ccccc1)C(=O)Nc1cccnn1	< 4.70	> 100 µM	0.8 °C
O=C(Cc1c[nH]c2ccccc12)N[C@@H](Cc1ccccc1)C(=O)NC(c1ccccc1)c1ccccc1	< 4.70	> 100 µM	-1.6 °C
Cc1[nH]c2ccccc2c1CC(=O)N[C@@H](Cc1ccccc1)C(=O)N(C)c1cccc(C(F)(F)F)c1	6.24	18 µM	5.4 °C
CCn1c(C)c(CC(=O)N[C@@H](Cc2ccccc2)C(=O)N(C)c2ccc(C)cc2)c2ccccc21	6.64	18 µM	11 °C
CN(C(=O)[C@H](Cc1ccccc1)NC(=O)Cc1c[nH]c2ccccc12)c1cccc(Br)c1	5.70	< 50 µM	3.5 °C
Cc1[nH]c2ccccc2c1CC(=O)N[C@@H](Cc1ccccc1)C(=O)NC(c1ccccc1)c1ccccc1	< 4.70	> 100 µM	0 °C
O=C(Cc1c[nH]c2ccccc12)N[C@@H](Cc1ccccc1)C(=O)Nc1cccc(-c2nnn[nH]2)c1	< 4.70	> 100 µM	-0.7 °C
Cc1[nH]c2ccccc2c1CC(=O)N[C@@H](Cc1ccccc1)C(=O)Nc1ccccc1	< 4.70	40 µM	0.7 °C
Cc1[nH]c2ccccc2c1CC(=O)N[C@@H](Cc1ccccc1)C(=O)Nc1cccnn1	< 4.70	> 100 µM	0 °C

SMILES	pEC50 [1]	CC50 (TZM)	ΔTm [2]
O=C(Cc1c[nH]c2ccccc12)N[C@@H](Cc1ccccc1)C(=O)Nc1ccccc1	< 4.70	96 µM	0 °C
O=C(Cc1c[nH]c2ccccc12)N[C@@H](Cc1ccccc1)C(=O)Nc1ccc2ncsc2c1	< 4.70	68 µM	0 °C
CCn1c(C)c(CC(=O)N[C@@H](Cc2ccccc2)C(=O)N(C)c2cccc(Cl)c2)c2ccccc21	6.31	16 µM	9.2 °C
CC(C)n1cc(CC(=O)N[C@@H](Cc2ccccc2)C(=O)N(C)c2cccc(Cl)c2)c2ccccc21	5.89	13 µM	4.5 °C
CCN(C(=O)[C@H](Cc1ccccc1)NC(=O)Cc1c(C)n(CC)c2ccccc12)c1ccccc1	6.25	20 µM	10 °C
Cc1[nH]c2ccccc2c1CC(=O)N[C@@H](Cc1ccccc1)C(=O)N(C)c1cccnc1	< 4.70	> 100 µM	0 °C
Cc1[nH]c2ccccc2c1CC(=O)N[C@@H](Cc1ccccc1)C(=O)NCc1cccc2[nH]ccc12	< 4.70	36 µM	0 °C
Cc1cc(NC(=O)[C@H](Cc2ccccc2)NC(=O)Cc2c(C)[nH]c3ccccc23)n[nH]1	< 4.70	> 100 µM	0 °C
Cc1[nH]c2ccccc2c1CC(=O)N[C@@H](Cc1ccccc1)C(=O)Nc1cccc(C#N)c1	< 4.70	> 100 µM	-0.5 °C
CN(C(=O)[C@H](NC(=O)Cc1c[nH]c2ccccc12)c1ccccc1)c1ccccc1	< 4.70	> 50 µM	1.5 °C
Cc1[nH]c2ccccc2c1CC(=O)N[C@@H](Cc1ccccc1)C(=O)NC12CC3CC(CC(C3)C1)C2	< 4.70	> 100 µM	-0.8 °C
CCn1c(C)c(CC(=O)N[C@@H](Cc2ccccc2)C(=O)N(C)c2ccc(Cl)cc2)c2ccccc21	6.62	27 µM	11.9 °C
O=C(Cc1c[nH]c2ccccc12)N[C@@H](Cc1ccccc1)C(=O)Nc1nc2ccccc2[nH]1	< 4.70	44 µM	-0.6 °C
CCn1c(C)c(CC(=O)N[C@@H](Cc2ccccc2)C(=O)N(C)c2cccc(F)c2)c2ccccc21	6.48	20 µM	10.8 °C
CN(C(=O)[C@H](Cc1ccccc1)NC(=O)Cc1c[nH]c2ccccc12)c1cccnc1	< 4.70	> 100 µM	-0.8 °C
Cc1[nH]c2ccccc2c1CC(=O)N[C@@H](Cc1ccccc1)C(=O)N(C)c1cccc(F)c1	6.16	> 50 µM	6.2 °C
CC(C)n1cc(CC(=O)N[C@@H](Cc2ccccc2)C(=O)N(C)c2ccc(Cl)cc2)c2ccccc21	6.49	10 µM	7.1 °C
O=C(Cc1c[nH]c2ccccc12)N[C@@H](Cc1ccccc1)C(=O)NCc1cccc2[nH]ccc12	< 4.70	< 100 µM	0.5 °C
Cc1[nH]c2ccccc2c1CC(=O)N[C@@H](Cc1ccccc1)C(=O)N(C)c1cccnn1	5.43	> 100 µM	3.2 °C
Cc1[nH]c2ccccc2c1CC(=O)N[C@@H](Cc1ccccc1)C(=O)Nc1ccc(Cl)cc1	< 4.70	> 100 µM	0 °C
Cc1cc(N(C)C(=O)[C@H](Cc2ccccc2)NC(=O)Cc2c(C)[nH]c3ccccc23)n[nH]1	< 4.70	< 100 µM	0 °C
O=C(Cc1c[nH]c2ccccc12)N[C@@H](Cc1ccccc1)C(=O)O	< 4.70	> 50 µM	-0.6 °C
